Results from PubChem BioAssay AID602148 (NMMLSC, 2011).
Calls of active or inactive are those of the source.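 How the source made its calls: active means a drop over time in fluorescent ligand binding to the VLA-4 integrin, graded weak or strong, level 1 or 2; inactive means no binding drop, level 0.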

test system: U937 deltaST FPR, LDV-FITC VLA-4 binding, flow cytometry; experiment: GTPase hits reducing LDV-FITC binding to VLA-4 – U937 deltaST FPR cells, flow cytometry, mechanism study for Ras-related GTPase inhibitor project (AID 602148); details: at 50 µM; hits give high values
Procedure, shortened: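 system = U937 cells with non-desensitizing deltaST formyl peptide receptors | incubation = 1024 s reading at 37 °C | technique = flow cytometry, mean channel fluorescence of bound LDV-FITC | read-out basis = graded drop in LDV-FITC binding (0-2) | controls = unlabeled LDV excess as nonspecific control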

VLA-4 affinity decrease level (0-2)	Compound
2	CC1(C)Cc2c(sc(NC(=S)NC(=O)c3ccc(Br)cc3)c2C(=O)O)CO1
0 (inactive)	Cc1cccc(C(=O)NC(=S)Nc2sc3c(c2C(=O)O)CC(C)(C)OC3)c1
1	COc1ccccc1C(=O)NC(=S)Nc1sc2c(c1C(=O)O)CC(C)(C)OC2
2	CC1(C)Cc2c(sc(NC(=S)NC(=O)c3ccccc3Br)c2C(=O)O)CO1
0 (inactive)	CCC1(C)Cc2c(sc(NC(=S)NC(=O)c3ccccc3)c2C(=O)O)CO1 (stereo not drawn)
1	COc1ccc(C(=O)NC(=S)Nc2sc3c(c2C(=O)O)CC(C)(C)OC3)cc1
0 (inactive)	CC1(C)Cc2c(sc(NC(=S)NC(=O)c3ccccc3F)c2C(=O)O)CO1
0 (inactive)	Cc1ccccc1C(=O)NC(=S)Nc1sc2c(c1C(=O)O)CC(C)(C)OC2
0 (inactive)	CC(C)(C)C1Cc2c(sc(NC(=S)NC(=O)c3ccccc3)c2C(=O)O)CO1 (stereo not drawn)
2	CC1(C)Cc2c(sc(NC(=S)NC(=O)c3cccc(Br)c3)c2C(=O)O)CO1
0 (inactive)	Cc1ccc(C(=O)NC(=S)Nc2sc3c(c2C(=O)O)CC(C)(C)OC3)cc1
0 (inactive)	CC1(C)Cc2c(sc(NC(=S)NC(=O)c3cccs3)c2C(=O)O)CO1
0 (inactive)	O=C(NC(=S)Nc1sc2c(c1C(=O)O)CC1(CCCC1)OC2)c1ccccc1
0 (inactive)	CC1(C)Cc2c(sc(NC(=S)NC(=O)c3ccc(F)cc3)c2C(=O)O)CO1
0 (inactive)	CC1(C)Cc2c(sc(NC(=S)NC(=O)c3ccco3)c2C(=O)O)CO1
1	CC1(C)Cc2c(sc(NC(=S)NC(=O)C3CCCCC3)c2C(=O)O)CO1
2	COc1cccc(C(=O)NC(=S)Nc2sc3c(c2C(=O)O)CC(C)(C)OC3)c1
1	CC1(C)Cc2c(sc(NC(=S)NC(=O)c3cccc(F)c3)c2C(=O)O)CO1
